How the values were obtained:
[1] = tested on: Q111 cells; experiment: 3-NP toxicity, LIVE/DEAD viability assay, Q111 cells; assay type: cell-based, mouse
[2] = tested on: PGC-1α mRNA, Q111 striatal cells; experiment: PGC-1α mRNA by quantitative RT-PCR, Q111 cells; assay type: cell-based, mouse
Summary of the method: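 Total RNA (2 µg) from Q7/Q111 striatal cells, run either by TaqMan one-step RNA-to-Ct or by Superscript III reverse transcription followed by TaqMan gene expression assays on real-time PCR. Quantified by the delta-delta CT method, normalised to 18S […].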

[3] = tested on: DNAJB10; settings: ref Karpuj et al, 2002; cited from earlier work
[4] = tested on: glutathione; settings: ref Mao et al, 2006; cited from earlier work
[5] = tested on: Caspase; settings: ref Bailey & Johnson, 2006; Jeitner et al, 2005; cited from earlier work
[6] = tested on: HD model mice; settings: ref Karpuj et al, 2002; Fox et al, 2004; cited from earlier work
[7] = tested on: Caenorhabditis elegans; settings: ref Borrell-Pages et al, 2006; cited from earlier work
[8] = tested on: BDNF; settings: ref Borrell-Pages et al, 2006; cited from earlier work
[9] = tested on: DNAJ (HSJ1b), striatal neurons; settings: ref Borrell-Pages et al, 2006, cited from earlier work
[10] = tested on: PGC-1α; settings: ref Milnerwood et al, 2010; Okamoto et al, 2009; cited from earlier work

Q: Which “toxicity of 3-NP, Q111 compared with Q7 cells” value ([1]; 3-NP 10 mM for 48 h) does the source give for `O=C(O)CC[N+](=O)[O-]` [3-NP, 3-nitropropionic acid] here?
A: more toxic to Q111 cells than to Q7 cells

Q: With `CCCC(=O)O` [NaBu, Sodium butyrate] as the compound, how does the “effect on PGC-1α mRNA levels” value [2] read?
A: increased the mRNA levels of PGC-1α

Q: For `CC(/C=C/C(=O)NO)=C\[C@@H](C)C(=O)c1ccc(N(C)C)cc1` [TSA, Trichostatin A], which “effect on PGC-1α mRNA levels” value [2] is on record?
A: increased the mRNA levels of PGC-1α

Q: With `NCCSSCCN` [cystamine] as the compound, how does the “protection against 3-NP toxicity” value ([1]; not shown, cell line not stated) read?
A: protect against 3-NP toxicity

Q: What about the “DNAJB10 in treated mice” value [3] of the same compound?
A: increased

Q: And the glutathione levels [4]?
A: increases levels of the versatile antioxidant glutathione

Q: What about the caspase inhibition [5] of the same compound?
A: caspase inhibition

Q: What about the “neuroprotection in HD models” value [6] of the same compound?
A: neuroprotective

Q: Which results are given for `NCCS` [cysteamine]?
A: protection of worms from toxic effects of mhtt [7]: protected worms; trafficking of BDNF [8]: enhanced; DNAJB10 levels [9]: normalize DNAJB10 levels; DNAJ (HSJ1b) transcription and protein levels ([9]; striatal neurons in vitro): increased

Q: For `CC12CC3CC(C)(C1)CC(N)(C3)C2` [memantine], which “transcriptional dysregulation of PGC-1α induced by extrasynaptic glutamate” value [10] is on record?
A: appears to prevent transcriptional dysregulation of PGC-1α

Reference: publication PMC3068019 (EMBO Molecular Medicine, 2010)
